Legend:
Liver = assay: (§1) Metabolic stability assessed as half life in mouse liver microsomes; format: ADME, Microsome; conditions: microsomes
Summary of the method: (§2)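 Compound incubated with mouse liver microsomes. Half-time is for the loss of parent compound, in minutes.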

Plasmodium falciparum [1] = assay: Inhibition of Plasmodium falciparum protein farnesyltransferase at 0.5 nM
Plasmodium falciparum [2] = assay: Inhibition of Plasmodium falciparum protein farnesyltransferase at 50 nM
Plasmodium falciparum [3] = assay: Antimalarial activity against chloroquine-sensitive Plasmodium falciparum 3D7 in human red blood cells after 48 hrs; format: functional; conditions: 3D7, 48 h, read-out: ED50 (the source's name)
Summary of the method: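 P. falciparum strain 3D7 (chloroquine-sensitive) grown in red blood cell cultures. ED50 was taken as the compound concentration that inhibits parasite growth by 50%.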

Plasmodium falciparum [4] = assay: Inhibition of Plasmodium falciparum protein farnesyltransferase at 500 nM
Plasmodium falciparum [5] = assay: Inhibition of Plasmodium falciparum protein farnesyltransferase at 5 nM
[6] = as §1; format: ADME, Microsome; conditions: liver microsomes; summary of the method: as §2
Plasmodium falciparum [7] = assay: Antimalarial activity against chloroquine-resistant Plasmodium falciparum K1 in human red blood cells after 48 hrs; format: functional; conditions: K1, 48 h, read-out: ED50 (the source's name)
Summary of the method: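 Parasites grown in red blood cell cultures; ED50 is the concentration that inhibits parasite growth by 50%.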

Rattus norvegicus [8] = species: Rattus norvegicus; assay: Inhibition of rat protein farnesyltransferase at 50 nM
Rattus norvegicus [9] = species: Rattus norvegicus; assay: Inhibition of rat protein farnesyltransferase at 5000 nM
Rattus norvegicus [10] = species: Rattus norvegicus; assay: Inhibition of rat protein farnesyltransferase at 500 nM
Rattus norvegicus [11] = species: Rattus norvegicus; assay: Inhibition of rat protein farnesyltransferase at 5 nM
Rattus norvegicus [12] = species: Rattus norvegicus; assay: Inhibition of rat protein farnesyltransferase at 0.5 nM
Rattus norvegicus [13] = species: Rattus norvegicus; assay: Inhibition of rat protein geranylgeranyltransferase 1 at 1 uM
Summary of the method: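 Run like the rat PFT assay, but with rat PGGT-I (5 ng), H-Ras-CVLL peptide as substrate, and [3H]geranylgeranyl pyrophosphate as donor. Read-out is percent inhibition at a single inhibitor concentration.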

Plasmodium falciparum [14] = assay: Antimalarial activity against Plasmodium falciparum; format: functional; conditions: read-out: ED50
Summary of the method: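 P. falciparum parasites (chloroquine-sensitive strain 3D7 and chloroquine-resistant strain K1) were grown in red blood cell cultures with compound. ED50 is the concentration giving 50% inhibition of parasite growth, in nM.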

Compound	t1/2 (Liver)	inhibition (Plasmodium falciparum [1])	inhibition (Plasmodium falciparum [2])	EC50 (Plasmodium falciparum [3])	inhibition (Plasmodium falciparum [4])	inhibition (Plasmodium falciparum [5])	half-life [6]	EC50 (Plasmodium falciparum [7])	inhibition (Rattus norvegicus [8])	inhibition (Rattus norvegicus [9])	inhibition (Rattus norvegicus [10])	inhibition (Rattus norvegicus [11])	inhibition (Rattus norvegicus [12])	inhibition (Rattus norvegicus [13])	EC50 (Plasmodium falciparum [14])
Cn1cnc(S(=O)(=O)N(Cc2ccc(S(C)(=O)=O)cc2)C2Cc3cc(C#N)ccc3N(Cc3cncn3C)C2)c1 (configuration not stated)	15.6 min	–	–	–	–	–	–	–	–	–	–	–	–	–	–
Cn1cncc1CN1C(=O)C(N(Cc2ccc(S(C)(=O)=O)cc2)S(=O)(=O)c2ccccn2)Cc2cc(C#N)cnc21 (configuration not stated)	–	0%	48%	3100 nM	91%	3%	15 min	> 5000 nM	–	–	–	–	–	–	–
COC(=O)N1CCC(CN(C2Cc3cc(C#N)cnc3N(Cc3cncn3C)C2=O)S(=O)(=O)c2cn(C)cn2)CC1 (configuration not stated)	–	33%	95%	350 nM	98%	71%	> 120 min	175 nM	28%	85%	71%	7%	0%	5%	–
Cn1cnc(S(=O)(=O)N(Cc2ccc(S(C)(=O)=O)cc2)C2Cc3cc(C#N)cnc3N(Cc3cncn3C)C2=O)c1 (configuration not stated)	–	27%	98%	420 nM	99%	80%	52 min	300 nM	0%	47%	9%	0%	0%	0%	–
Cn1cnc(S(=O)(=O)NC2Cc3cc(C#N)cnc3N(Cc3cncn3C)C2=O)c1 (configuration not stated)	–	15%	66%	> 5000 nM	94%	32%	–	> 5000 nM	1%	39%	0%	0%	0%	0%	–
COC(=O)N1CCC(CN(C2Cc3cc(C#N)ccc3N(Cc3cncn3C)C2)S(=O)(=O)c2cn(C)cn2)CC1 (configuration not stated)	–	–	–	–	–	–	3.8 min	–	–	–	–	–	–	–	–
COC(=O)N1CCC(CN(C2Cc3cc(C#N)cnc3N(Cc3cncn3C)C2=O)S(=O)(=O)c2ccccn2)CC1 (configuration not stated)	–	0%	88%	320 nM	97%	16%	–	310 nM	–	–	–	–	–	–	–
Cn1cnc(S(=O)(=O)NC2Cc3cc(Br)cnc3N(Cc3cncn3C)C2=O)c1 (configuration not stated)	–	0%	28%	> 5000 nM	74%	0%	–	> 5000 nM	8%	51%	8%	5%	0%	16%	–
COC(=O)N1CCC(CN(C2Cc3cc(C#N)ccc3N(Cc3cncn3C)C2)S(=O)(=O)c2ccccn2)CC1 (configuration not stated)	–	–	–	–	–	–	5.4 min	–	–	–	–	–	–	–	320 nM
